Format in all cases: functional, cell-based
Test [1] concerns E2R. Put plainly: Antioxidant activity in human E2R cells assessed as intracellular peroxide level at 25 to 100 uM after 1 hr by flow cytometry in presence of DCFH-DA. Put shortly: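 E2R cells (EBV-positive, apoptosis-resistant isogenic Burkitt line) in RPMI with 4 mM L-glutamine, 10% FCS, 37 °C, 5% CO2. Compounds in DMSO (0.2%) for 1 h in RPMI, then 10 µM DCFH-DA for 20 min at 37 °C. Flow cytometry, excitation 488 nm, emission 533 nm (FL-1), 10,000 events per sample.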
On the technique in general: Flow cytometry measures light scatter and fluorescence of single cells or particles in a stream.

The subject of test [2] is E2R. The experiment in a line: Induction of apoptosis in human E2R cells expressing EBV assessed as condensed and fragmented nuclei at 25 to 100 uM after 18 hrs by epifluorescent microscopy. The gist of the method: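 BL41-derived E2R cells (EBV-positive, apoptosis-resistant) grown in RPMI with 4 mM L-glutamine and 10% FCS at 37 °C, 5% CO2. Seeded at 3 × 10^5 cells/mL and exposed to compounds in DMSO (≤0.5% v/v) for 18 h. Cells fixed in 4% p-formaldehyde and stained with DAPI (0.2 µg/mL). Condensed/fragmented nuclei scored in ≥500 cells from random fields by epifluorescence microscopy.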

Another test has as its system BL-41. Put plainly: Induction of apoptosis in human EBV deficient BL41 cells assessed as condensed and fragmented nuclei at 25 to 100 uM after 18 hrs by epifluorescent microscopy. The gist of the method:
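BL41 (EBV-negative Burkitt lymphoma) cells in RPMI with 4 mM L-glutamine, 10% FCS at 37 °C, 5% CO2. Seeded at 3 × 10^5 cells/mL and exposed 18 h to compounds in DMSO (≤0.5% v/v). Cells fixed in 4% p-formaldehyde, stained with DAPI 0.2 µg/mL. At least 500 cells in random fields scored by epifluorescence for condensed/fragmented nuclei.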

The source made the active and inactive calls. The calls are words filed in the database; no cut-off is given here.

As for `COc1cc(C[C@H]2C(=O)OC[C@@H]2Cc2ccc(O)c(O)c2)ccc1O`, in the test on E2R [1], the outcome was Active.
With `COc1cc(C[C@H]2C(=O)OC[C@@H]2[C@H](O)c2ccc(O)c(OC)c2)ccc1O`, the outcome in the test on E2R [2] and with BL-41 was inactive.
On to `COc1cc([C@H]2c3cc(O)c(OC)cc3C[C@@H](CO)[C@@H]2CO)ccc1O`, for which the result with E2R [2] and in the test on BL-41 was inactive.
For `COc1cc(/C=C2\C(=O)OC[C@@H]2C(=O)c2ccc(O)c(OC)c2)ccc1O`, the outcome with E2R [2] was Active.
On the same count and under the same terms, the same measure for `COc1cc(C(=O)[C@H]2COC(=O)[C@@H]2C(O)c2ccc(O)c(OC)c2)ccc1O` (stereo partly specified): “Active”.
Regarding `COc1cc2c(cc1O)[C@H](c1ccc(O)c(O)c1)[C@H]1COC[C@@H]1C2`, the result in the test on E2R [1] was inactive.
Regarding `COc1cc([C@H]2c3cc(O)c(OC)cc3C[C@H]3COC[C@@H]32)ccc1O`, in the test on E2R [1], the result was inactive. Also, the outcome with E2R [2] and with BL-41 was Active.
Regarding `COc1cc([C@H]2c3cc(O)c(OC)cc3C[C@H]3C(=O)OC[C@H]23)ccc1O`, the outcome with E2R [1] was Active. For the same molecule, the outcome in the test with E2R [2] and in the test with BL-41 was inactive.
In the case of `COc1cc(C[C@H]2COC(=O)[C@@H]2C(O)c2ccc(O)c(OC)c2)ccc1O` (stereo partly specified), the result in the test with E2R [2] and in the test on BL-41 was inactive.
On to `COc1cc(C[C@H]2COC(=O)[C@@H]2Cc2ccc(O)c(OC)c2)ccc1O`, for which the outcome in the test with E2R [1], in the test on E2R [2] and in the test on BL-41 was Active.
Regarding `COc1cc(C[C@H]2CO[C@H](c3ccc(O)c(OC)c3)[C@H]2CO)ccc1O`, the outcome in the test with E2R [2] and in the test on BL-41 was inactive.

The record behind these values is ChEMBL document CHEMBL1152389, “A novel and efficient synthesis of highly oxidized lignans by a methyltrioxorhenium/hydrogen peroxide catalytic system. Studies on their apoptogenic and antioxidant activity” (Bioorg Med Chem, 2009).
